Measured values: ChEMBL document CHEMBL2380279 (Bioorg Med Chem Lett, 2013)

What was measured:
Homo sapiens [1] = organism: Homo sapiens; experiment: Selectivity ratio of Ki for delta opioid receptor (unknown origin) to Ki for kappa opioid receptor (unknown origin)
[2] = target: T1, Kappa-type opioid receptor (Homo sapiens, UniProt P41145); experiment: Displacement of [3H]U69593 from kappa opioid receptor (unknown origin)
Method in brief: (§1)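 Competition radioligand binding. Ki was determined against [3H]DAMGO for MOR, [3H]DADLE for DOR and […] for KOR. Values are the mean of three experiments, each run in duplicate.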

Homo sapiens [3] = organism: Homo sapiens; experiment: Selectivity ratio of Ki for mu opioid receptor (unknown origin) to Ki for kappa opioid receptor (unknown origin)
[4] = target: Delta-type opioid receptor (Homo sapiens, UniProt P41143); experiment: Displacement of [3H]DADLE from delta opioid receptor (unknown origin); method in brief: as §1
Chain of Delta-type opioid receptor (P41143 whole entry): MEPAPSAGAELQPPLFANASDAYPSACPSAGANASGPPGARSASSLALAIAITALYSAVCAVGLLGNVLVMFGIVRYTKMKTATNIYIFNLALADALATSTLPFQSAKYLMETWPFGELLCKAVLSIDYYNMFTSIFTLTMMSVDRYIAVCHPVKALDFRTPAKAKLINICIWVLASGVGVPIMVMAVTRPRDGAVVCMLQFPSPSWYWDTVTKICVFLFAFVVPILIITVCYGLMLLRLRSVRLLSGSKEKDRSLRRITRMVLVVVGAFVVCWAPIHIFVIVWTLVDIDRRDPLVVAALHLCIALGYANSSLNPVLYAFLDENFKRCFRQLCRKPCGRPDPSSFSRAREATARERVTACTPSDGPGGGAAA

Mu-type opioid receptor = Mu-type opioid receptor (Homo sapiens, UniProt P35372); experiment: Displacement of [3H]DAMGO from mu opioid receptor (unknown origin); method in brief: as §1
Chain of Mu-type opioid receptor (P35372 whole entry): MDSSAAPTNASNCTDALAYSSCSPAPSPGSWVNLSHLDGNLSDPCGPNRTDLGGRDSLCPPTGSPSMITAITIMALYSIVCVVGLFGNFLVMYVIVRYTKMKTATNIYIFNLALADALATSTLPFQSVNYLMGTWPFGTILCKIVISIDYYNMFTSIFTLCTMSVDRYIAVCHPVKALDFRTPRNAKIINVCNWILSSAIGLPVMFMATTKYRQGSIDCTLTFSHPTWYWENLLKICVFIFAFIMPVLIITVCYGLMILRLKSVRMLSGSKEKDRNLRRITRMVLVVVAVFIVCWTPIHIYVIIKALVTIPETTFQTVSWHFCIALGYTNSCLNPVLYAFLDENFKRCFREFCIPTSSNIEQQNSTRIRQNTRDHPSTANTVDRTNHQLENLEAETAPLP

[5] = target: T1, Kappa-type opioid receptor; experiment: Agonist activity at kappa opioid receptor in human HEK293 cells assessed as stimulation of Galphai signaling by cAMP assay; assay type: functional, cell-based
Method in brief: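 Live HEK293 cells carrying the cAMP biosensor GloSensor-22F. Galphai activation through KOR was read from the cAMP signal. EC50 reported as mean ± SD.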

T1 sequence (P41145 whole entry): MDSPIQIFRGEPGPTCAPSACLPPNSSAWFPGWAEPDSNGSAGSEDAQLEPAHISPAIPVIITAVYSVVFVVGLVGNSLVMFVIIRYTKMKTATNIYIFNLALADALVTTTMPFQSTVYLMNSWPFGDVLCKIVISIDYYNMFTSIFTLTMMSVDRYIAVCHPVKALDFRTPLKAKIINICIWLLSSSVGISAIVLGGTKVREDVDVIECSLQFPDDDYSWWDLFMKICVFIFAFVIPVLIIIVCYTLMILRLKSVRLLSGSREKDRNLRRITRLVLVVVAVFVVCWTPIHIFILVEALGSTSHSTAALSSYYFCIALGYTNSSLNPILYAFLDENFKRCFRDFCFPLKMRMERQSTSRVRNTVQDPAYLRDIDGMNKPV

Structure (SMILES)	Ratio Ki (Homo sapiens [1])	Ki [2]	Ratio Ki (Homo sapiens [3])	Ki [4]	Ki (Mu-type opioid receptor)	EC50 [5]
COC(=O)[C@@H]1C[C@H](OC(=O)/C=C\C(=O)O)C(=O)[C@H]2[C@@]1(C)CC[C@H]1C(=O)O[C@H](c3ccoc3)C[C@]21C	1	> 10 µM	1	> 10 µM	> 10 µM	
COC(=O)[C@@H]1C[C@H](OC(=O)CC(=O)OC(C)(C)C)C(=O)[C@H]2[C@@]1(C)CC[C@H]1C(=O)O[C@H](c3ccoc3)C[C@]21C	> 67	0.148 µM		> 10 µM	> 10 µM	
CCOC(=O)CCC(=O)O[C@H]1C[C@@H](C(=O)OC)[C@]2(C)CC[C@H]3C(=O)O[C@H](c4ccoc4)C[C@]3(C)[C@H]2C1=O	> 23	0.437 µM		> 10 µM	> 10 µM	
COC(=O)[C@@H]1C[C@H](OC(=O)CSC#N)C(=O)[C@H]2[C@@]1(C)CC[C@H]1C(=O)O[C@H](c3ccoc3)C[C@]21C [22-THIOCYANATOSALVINORIN A]				> 10 µM	> 10 µM	
COC(=O)CCC(=O)O[C@H]1C[C@@H](C(=O)OC)[C@]2(C)CC[C@H]3C(=O)O[C@H](c4ccoc4)C[C@]3(C)[C@H]2C1=O	> 277	0.036 µM		> 10 µM	> 10 µM	0.855 µM
COC(=O)[C@@H]1C[C@H](OC(=O)CCC(=O)O)C(=O)[C@H]2[C@@]1(C)CC[C@H]1C(=O)O[C@H](c3ccoc3)C[C@]21C		4.07 µM		> 10 µM	> 10 µM	
COC(=O)[C@@H]1C[C@H](OC(=O)c2ccccc2C(=O)O)C(=O)[C@H]2[C@@]1(C)CC[C@H]1C(=O)O[C@H](c3ccoc3)C[C@]21C	> 4	2.29 µM		> 10 µM	> 10 µM	
COC(=O)/C=C/C(=O)O[C@H]1C[C@@H](C(=O)OC)[C@]2(C)CC[C@H]3C(=O)O[C@H](c4ccoc4)C[C@]3(C)[C@H]2C1=O	> 256	0.039 µM	18	> 10 µM	0.711 µM	0.07 µM
COC(=O)CC(=O)O[C@H]1C[C@@H](C(=O)OC)[C@]2(C)CC[C@H]3C(=O)O[C@H](c4ccoc4)C[C@]3(C)[C@H]2C1=O	2160	0.002 µM		4.32 µM	> 10 µM	0.137 µM
CCOC(=O)CC(=O)O[C@H]1C[C@@H](C(=O)OC)[C@]2(C)CC[C@H]3C(=O)O[C@H](c4ccoc4)C[C@]3(C)[C@H]2C1=O [ETHYLSALVINORINB-2-O-MALONATE]	> 476	0.021 µM		> 10 µM	> 10 µM	0.052 µM
CCOC(=O)/C=C/C(=O)O[C@H]1C[C@@H](C(=O)OC)[C@]2(C)CC[C@H]3C(=O)O[C@H](c4ccoc4)C[C@]3(C)[C@H]2C1=O	> 23	0.427 µM	2	> 10 µM	0.724 µM	
COC(=O)CCCCC(=O)O[C@H]1C[C@@H](C(=O)OC)[C@]2(C)CC[C@H]3C(=O)O[C@H](c4ccoc4)C[C@]3(C)[C@H]2C1=O	> 17	0.575 µM		> 10 µM	> 10 µM	
COC(=O)CCCC(=O)O[C@H]1C[C@@H](C(=O)OC)[C@]2(C)CC[C@H]3C(=O)O[C@H](c4ccoc4)C[C@]3(C)[C@H]2C1=O	> 33	0.302 µM	16	> 10 µM	5.01 µM	
COC(=O)[C@@H]1C[C@H](OC(=O)CCCC(=O)O)C(=O)[C@H]2[C@@]1(C)CC[C@H]1C(=O)O[C@H](c3ccoc3)C[C@]21C	> 38	0.263 µM	17	> 10 µM	4.57 µM	
COC(=O)[C@@H]1C[C@H](O)C(=O)[C@H]2[C@@]1(C)CC[C@H]1C(=O)O[C@H](c3ccoc3)C[C@]21C [SALVINORIN B]				> 10 µM	> 10 µM	
